In ChEMBL document CHEMBL3994589, “Total Synthesis and in Vitro Anti-Tumor-Promoting Activities of Racemic Acetophenone Monomers from Acronychia trifoliolata” (J Nat Prod, 2016) one finds level, % of control, viability and IC50 data, which are given here for 11 compounds.

In series [1] the test system is human gammaherpesvirus 4. The experiment in a line: Inhibition of TPA-induced EBV-early antigen activation in human Raji cells assessed as reduction in EBV-EA positive cells at 500 molar ratio per TPA after 48 hrs by indirect immunofluorescence method relative to TPA; values are per cent of control.
A short description of series [2]: Cytotoxicity against human Raji cells assessed as cell viability at 1000 molar ratio per TPA after 48 hrs by trypan blue staining based method. As to conditions: read-out: Activity. The procedure, abridged:
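Raji cells exposed to test compounds at 1000 mol ratio to TPA (TPA 32 pmol/mL) in the EBV-EA activation assay; viability of treated cells scored by trypan blue staining and reported as percentage.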

For series [3], the system named is human gammaherpesvirus 4. The experiment in a line: Inhibition of TPA-induced EBV-early antigen activation in human Raji cells assessed as reduction in EBV-EA positive cells at 1000 molar ratio per TPA after 48 hrs by indirect immunofluorescence method relative to TPA; values are per cent of control.
Series [4] has as its system human gammaherpesvirus 4. The series can be described thus: Inhibition of TPA-induced EBV-early antigen activation in human Raji cells assessed as reduction in EBV-EA positive cells at 10 molar ratio per TPA after 48 hrs by indirect immunofluorescence method relative to TPA; values are per cent of control.
Series [5] deals with human gammaherpesvirus 4. The experiment in a line: Inhibition of TPA-induced EBV-early antigen activation in human Raji cells assessed as reduction in EBV-EA positive cells at 100 molar ratio per TPA after 48 hrs by indirect immunofluorescence method relative to TPA; values are per cent of control.
The nature of series [6]: Inhibition of TPA-induced EBV-early antigen activation in human Raji cells after 48 hrs by indirect immunofluorescence method. Type of series: cell-based, human gammaherpesvirus 4. The procedure, abridged:
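EBV-EA activation induced in Raji cells by 32 pmol/mL TPA, with compounds tested over molar ratios relative to TPA. IC50 is the compound concentration inhibiting 50% of the positive control activated with 32 nM TPA.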

By IC50 is commonly meant the concentration that gives 50% inhibition. A lower IC50 goes with inhibition by little substance.

In the case of `COc1c(CC=C(C)C)c2c(c(OC(C)=O)c1C(C)=O)CC(C(C)(C)O)O2` (stereo not given), the level, % of control in the series with human gammaherpesvirus 4 [1] turned out to be 43.8%; in the series with human gammaherpesvirus 4 [3] it was 7%; in the series with human gammaherpesvirus 4 [4] it was 100%; in the series with human gammaherpesvirus 4 [5] it was 71%. Moreover, the viability at 48 h, 1000 molar ratio per TPA in series [2] was 60%. In series [6], this compound came in with an IC50 of 15 µM.

For `COc1c2c(c(CC=C(C)C)c(OC(C)=O)c1C(C)=O)OC(C(C)(C)O)C2` (stereo not given), the level, % of control in the series with human gammaherpesvirus 4 [1] was found to be 33.9%; in the series with human gammaherpesvirus 4 [3], 5.3%; in the series with human gammaherpesvirus 4 [4], 97.8%; in the series with human gammaherpesvirus 4 [5] it was 78.6%. Further, the viability at 48 h, 1000 molar ratio per TPA in series [2] came to 60%. In addition, half-maximal inhibition in series [6] (IC50) was put at 9.6 µM.

For the compound `COc1c(CCC(C)C)c2c(c(O)c1C(C)=O)CC(O)C(C)(C)O2` (stereo not given), the level, % of control came to 36.6% with human gammaherpesvirus 4 [1], 0% with human gammaherpesvirus 4 [3], 97.8% in the series on human gammaherpesvirus 4 [4] and 78.8% with human gammaherpesvirus 4 [5]. Besides, in series [2], the viability at 48 h, 1000 molar ratio per TPA is 60%. In series [6], this compound registered an IC50 of 8.1 µM.

Regarding `COc1c2c(c(CC=C(C)C)c(O)c1C(C)=O)OC(C(C)(C)O)C2` (racemic), the level, % of control was 30.6% with human gammaherpesvirus 4 [1], 0% in the series with human gammaherpesvirus 4 [3], 93.3% in the series with human gammaherpesvirus 4 [4] and 74.3% in the series on human gammaherpesvirus 4 [5]. Further, the viability at 48 h, 1000 molar ratio per TPA in series [2] was determined as 60%. The compound also came in with an IC50 in series [6] of 7.7 µM.

On to `COc1c(CC=C(C)C)c(O)c2c(c1C(C)=O)OC(C)(C)C(O)C2` (racemic), for which the level, % of control in the series on human gammaherpesvirus 4 [1] was 27.1%; in the series with human gammaherpesvirus 4 [3] it was 1.5%; in the series with human gammaherpesvirus 4 [4], 96.6%; in the series with human gammaherpesvirus 4 [5], 68.2%. Besides, the viability at 48 h, 1000 molar ratio per TPA in series [2] is 60%. Further, the IC50 in series [6] came to 8.4 µM.

With `COc1c2c(c(CC=C(C)C)c(O)c1C(C)=O)OC(C)(C)C(O)C2` (racemic), the level, % of control with human gammaherpesvirus 4 [1] amounted to 26.5%; in the series with human gammaherpesvirus 4 [3], 0%; in the series on human gammaherpesvirus 4 [4], 92.4%; in the series on human gammaherpesvirus 4 [5] it was 65.5%. The viability at 48 h, 1000 molar ratio per TPA in series [2] came to 60%. This compound came in with an IC50 in series [6] of 7.3 µM.

Consider `COc1c2c(c(CCC(C)C)c(O)c1C(C)=O)OC(C)(C)C(O)C2` (racemic), for which the level, % of control in the series with human gammaherpesvirus 4 [1] was found to be 31.5%; in the series on human gammaherpesvirus 4 [3], 4.9%; in the series with human gammaherpesvirus 4 [4], 97.7%; in the series with human gammaherpesvirus 4 [5] it was 76%. In series [2], the viability at 48 h, 1000 molar ratio per TPA came to 60%. This compound also showed an IC50 in series [6] of 9.3 µM.

Turning to `COc1c2c(cc(O)c1C(C)=O)OC(O)C2` (racemic), the level, % of control in the series on human gammaherpesvirus 4 [1] was 53.3%; in the series on human gammaherpesvirus 4 [3], 10.8%; in the series on human gammaherpesvirus 4 [4], 100%; in the series with human gammaherpesvirus 4 [5], 77.9%. The viability at 48 h, 1000 molar ratio per TPA in series [2] came out at 60%. For the same compound, in series [6], the IC50 was found to be 15.7 µM.

On to `COc1c(CC=C(C)C)c2c(c(O)c1C(C)=O)CC(O)C(C)(C)O2` (racemic), for which the level, % of control in the series on human gammaherpesvirus 4 [1] is 29.1%; in the series with human gammaherpesvirus 4 [3] it was 3%; with human gammaherpesvirus 4 [4] it was 96.9%; in the series with human gammaherpesvirus 4 [5] it was 72.5%. Also, the viability at 48 h, 1000 molar ratio per TPA in series [2] came to 60%. In series [6], this compound registered an IC50 of 8.9 µM.

For `COc1c(CC=C(C)C)c2c(c(O)c1C(C)=O)CC(C(C)(C)O)O2` (racemic), the level, % of control in the series on human gammaherpesvirus 4 [1] was found to be 32%; in the series on human gammaherpesvirus 4 [3] it was 0%; in the series with human gammaherpesvirus 4 [4], 94.9%; in the series with human gammaherpesvirus 4 [5] it was 75.5%. Besides, the viability at 48 h, 1000 molar ratio per TPA in series [2] was 60%. The same compound showed an IC50 in series [6] of 8 µM.

Consider `COc1cc(/C=C/C(=O)CC(=O)/C=C/c2ccc(O)c(OC)c2)ccc1O` [CURCUMIN], for which the level, % of control in the series with human gammaherpesvirus 4 [1] was determined as 21.1%; with human gammaherpesvirus 4 [3], 0%; in the series on human gammaherpesvirus 4 [4], 100%; in the series with human gammaherpesvirus 4 [5], 80.1%. The compound further displayed a concentration for half-maximal inhibition (IC50) in series [6] of 12.1 µM.
